Experimental data taken from the RNAGym collection of RNA variant scans (doi:10.1038/nmeth.2970).

B1: NELF-E aptamer (parent)
chain: CCCAACGACUGCCGAGCGAGAUUACGCUUGAGCGCCCCACUGAGGAUGCCCACGGGCGAUUGGGGCACGG

Variants of: B1
Assay: HiTS-RAP
Details: with NELF-E (Drosophila)
How it was run: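 Kd came from weighted Hill fits to the first binding curve, with intensities normalised to sequencing intensity and averaged per sequence, keeping only fits whose variance was below 1,000,000. That curve was imaged on an Illumina GAIIx flowcell, where sequenced aptamer DNA templates with a T7 promoter and ter site had been transcribed in situ by T7 RNA polymerase and halted by GST-Tus (30 minutes, 37°C). Before each image, clusters equilibrated for 30 minutes at room temperature with NELF-E-mOrange at 0.064 to 1000 nM in HEPES binding buffer.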
CCCAACGACUGCCGAGCGAGAUUACGCCUGAGCGCCCCACCGAGGAUGCCCACGGGCGAUUGGGGCACGG [U28C U41C] showed a Kd of 98.6 nM. CCCAAGGACUGCCGAGCGAGAUUACGCUUGGGCGCCCCACUGAGGAUGCCCACGGGCGAUUGGGGCACGG [C6G A31G] showed a Kd of 6.87 nM. CCCAACGAGUGCCGAGCGAGAUUACGCUUGAGCGCCCCACUGAGGAUGCCCACGGUCGAUUGGGGCACGG [C9G G56U] showed a Kd of 6.71 nM. CCCAACGACUGCGGAGCGAGAUUACGCUUGAGCGCCCCACUGAGGAUGCCCACGGGCGAUUGGGGCUCGG [C13G A67U] gave a Kd of 7.5 nM. CCCAACGAUUGCCGAGGGAGAUUACGCUUGAGCGCCCCACUGAGGAUGCCCACGGGCGAUUGGGGCACGG [C9U C17G] was tested, and the Kd was 6.19 nM. Variant CCCAACGACUGCCGAGGGAGAUUACGCCUGAGCGCCCCACUGAGGAUGCCCACGGGCGAUUGGGGCACGG [C17G U28C] has a Kd of 8.7 nM. For CCCAACGUCUGCCGGGCGAGAUUACGCUUGAGCGCCCCACUGAGGAUGCCCACGGGCGAUUGGGGCACGG [A8U A15G], the Kd was 5.78 nM. CCCAACGACUGCCGAGCGAGAUGACGCUUGAGGGCCCCACUGAGGAUGCCCACGGGCGAUUGGGGCACGG [U23G C33G] gave a Kd of 8.04 nM. Variant CCCAACGACUGCCGAGCGAGAUGACGCUUGAGUGCCCCACUGAGGAUGCCCACGGGCGAUUGGGGCACGG [U23G C33U] has a Kd of 6.01 nM. Work on CCCAAGGACUGCCGAGCGAGAUUACGCUUGAGCGCCCCACUGAGGAUACCCACGGGCGAUUGGGGCACGG [C6G G48A] yielded a Kd of 11.6 nM. For CCCAACGGCUGCCGAGCGAGAUUACGCUUGAGCGCCCCACUGAGGAUGCCCACGGUCGAUUGGGGCACGG [A8G G56U], the Kd was 6.49 nM. In the case of CCCAACGGCUGCCGAGCGAGAUUACGCUUGAGCGCCCCACUGAGGAUGCCUACGGGCGAUUGGGGCACGG [A8G C51U], the Kd is reported as 6.89 nM. CCCAACGACUGCCGAUCGAGAUGACGCUUGAGCGCCCCACUGAGGAUGCCCACGGGCGAUUGGGGCACGG [G16U U23G] was tested, and the Kd was 5.85 nM. In the case of CCCAACGACUGCCGUGCGAGAUUACGCUUGAGCACCCCACUGAGGAUGCCCACGGGCGAUUGGGGCACGG [A15U G34A], the Kd is reported as 11.8 nM. Work on CCCAACGACUGCCGAGGGAGAUUACGCUUGAGCGCCCCACUGAGGAUGCCCACGGGCGAUUGGGGCACGG [C17G] yielded a Kd of 5.02 nM. In the case of CCCAUCGACUGCCGAGCGAGAUUACGCUUGAGCGCCCCACUGUGGAUGCCCACGGGCGAUUGGGGCACGG [A5U A43U], the Kd is reported as 99.1 nM. CCCAACGUCUGCCGAGCGAGAUUACGCUUGAGCGCUCCACUGAGGAUGCCCACGGGCGAUUGGGGCACGG [A8U C36U] was tested, and the Kd was 8.33 nM. CCCAAGGACUGCCGAGCGAGAUUACGCUUGAGCGCCCCACUGAGGAUGCCCACGGGCGAUUGGGGUACGG [C6G C66U] gave a Kd of 5.41 nM. With CCCGACGACUGCCGAGCGAGAUUACGCUUGAGCGCCCCACUGAGGAUGCCCACGGGCGAUUGGGGCGCGG [A4G A67G] the Kd was 6.54 nM. Work on CCCGACGACUGCCGAGCGAGAUUACGCUUGAGCGCCCCACUGAGGAUGCCCACGGGCUAUUGGGGCACGG [A4G G58U] yielded a Kd of 13.2 nM. CCCAUCGACUGCCGAUCGAGAUUACGCUUGAGCGCCCCACUGAGGAUGCCCACGGGCGAUUGGGGCACGG [A5U G16U] was tested, and the Kd was 6.86 nM. With CCCGACGACUGCCGAGCGAGAUUACGCUUGAGCGCCCCACUAAGGAUGCCCACGGGCGAUUGGGGCACGG [A4G G42A] the Kd was 45.2 nM. Work on CCCAACGACUGCCGAGCGGGAUUACGCUGGAGCGCCCCACUGAGGAUGCCCACGGGCGAUUGGGGCACGG [A19G U29G] yielded a Kd of 5.87 nM. In the case of CCCAAGGACUGCCGAGCGAGUUUACGCUUGAGCGCCCCACUGAGGAUGCCCACGGGCGAUUGGGGCACGG [C6G A21U], the Kd is reported as 5.06 nM. CCCAACGACUGCCGAGCGAGAUUACGCUUGAGCGCCCCACUGAGGAUGCCCACGGGCGUUUGGGGCACGG [A59U] was tested, and the Kd was 72.2 nM. CCCAACGACUGCCGAGCGAGAUUACGCUUGAGCGCCCCACGGAGGAUGCCCACGGGCGAUUAGGGCACGG [U41G G62A] showed a Kd of 19.9 nM. In the case of CCCAACAACGGCCGAGCGAGAUUACGCUUGAGCGCCCCACUGAGGAUGCCCACGGGCGAUUGGGGCACGG [G7A U10G], the Kd is reported as 5.66 nM. With CCCAACGACGGCCGAGCGAGAUUACGCUUGAGCGCCCCACUGAGGAUGCCCACGGGAGAUUGGGGCACGG [U10G C57A] the Kd was 11.8 nM. CCCGACGACUGCCGAGCGGGAUUACGCUUGAGCGCCCCACUGAGGAUGCCCACGGGCGAUUGGGGCACGG [A4G A19G] was tested, and the Kd was 5.64 nM. CCCAACGACGUCCGAGCGAGAUUACGCUUGAGCGCCCCACUGAGGAUGCCCACGGGCGAUUGGGGCACGG [U10G G11U] showed a Kd of 5.48 nM. CCCAACGUCUGCCGAGCGAGAUUACGCUUGAGCGCCCCACUGAGGAUGCCCACGGUCGAUUGGGGCACGG [A8U G56U] showed a Kd of 6.41 nM. CCCGACGACUGUCGAGCGAGAUUACGCUUGAGCGCCCCACUGAGGAUGCCCACGGGCGAUUGGGGCACGG [A4G C12U] showed a Kd of 5.25 nM. Variant CCCAACUACUGCCGAGCUAGAUUACGCUUGAGCGCCCCACUGAGGAUGCCCACGGGCGAUUGGGGCACGG [G7U G18U] has a Kd of 6.84 nM. CCCAACGACUGCGGAGCGAGAUUACGCUUGAGCGCCCCACUGAGUAUGCCCACGGGCGAUUGGGGCACGG [C13G G45U] was tested, and the Kd was 6.75 nM. CCCAACGACUGCGGAGCGAGAUUACGCUUGAGCGCCCCACUGAGGAUGCCCACGGGCGAUUUGGGCACGG [C13G G62U] showed a Kd of 7.22 nM. CCCAACGACUGCCGAACGAUAUUACGCUUGAGCGCCCCACUGAGGAUGCCCACGGGCGAUUGGGGCACGG [G16A G20U] showed a Kd of 7.98 nM. For CCCAACGAUUGCCUAGCGAGAUUACGCUUGAGCGCCCCACUGAGGAUGCCCACGGGCGAUUGGGGCACGG [C9U G14U], the Kd was 6.79 nM. CCCAACGAGUGCCGAGCGAGAUUACGCUUGAGCGCCCCACUGAGGAUGCCCACGGGCGAUUGGGGUACGG [C9G C66U] gave a Kd of 5.54 nM. With CCCAACGACUGCCGAGCGGGAUUACGCUUGAGCGCCCCACUGAGGAUGCCCACGGGCGAUUGGGGCGCGG [A19G A67G] the Kd was 5.94 nM.
